Test results: ChEMBL document CHEMBL4118114 (Bioorg Med Chem, 2018); call rule not given here
Starred links: 1 amine or outer side, 2 acyl side, 3 side chain; linkers in the order of their positions; H or OH if unused. Positions of bridges follow the written chain, without caps; N, C: chain ends. Non-standard residues stand in square brackets, D forms with d. Residues, ends and D or L forms follow the SMILES beside them. oXylylene = c1ccc(C[*:2])c(C[*:1])c1; X1 = O=C(CCC[*:2])[*:1]; Mpa = O=C(O)CCS

Experiments:
[1] = molecular target: T1, Oxytocin receptor (Homo sapiens) (UniProt P30559); assay: (§1) Agonist activity at human mammary gland oxytocin receptor expressed in CHO cells assessed as increase in intracellular calcium flux measured for 5 mins by Fluo-4-AM dye based FLIPR assay; format: functional, cell-based
T1 sequence (whole entry): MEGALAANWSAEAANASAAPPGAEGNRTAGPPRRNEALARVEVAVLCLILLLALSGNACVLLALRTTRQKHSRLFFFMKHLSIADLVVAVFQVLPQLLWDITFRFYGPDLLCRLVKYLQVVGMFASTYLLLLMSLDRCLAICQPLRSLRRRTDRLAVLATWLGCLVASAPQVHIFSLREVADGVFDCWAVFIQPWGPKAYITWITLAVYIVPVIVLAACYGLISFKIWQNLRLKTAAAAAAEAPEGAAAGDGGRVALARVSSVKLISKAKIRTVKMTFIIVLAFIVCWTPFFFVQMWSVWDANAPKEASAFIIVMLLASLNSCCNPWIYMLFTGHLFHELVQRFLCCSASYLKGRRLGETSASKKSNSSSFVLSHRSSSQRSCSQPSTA
Outline: (§2)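 Stably transfected CHO lines, one human receptor each, grown in F-12K with 10% FBS, geneticin 200 µg/mL, 37 °C, 10% CO2. Plated 50,000 cells/well for 24 h, then loaded 60 min with 2 µM Fluo-4-AM. Compound dilution series added on FLIPR and calcium signal recorded 5 min for agonist activity. Each compound tested at least 3 times in duplicate.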

[2] = Thermal stability of the compound at 50 degC at 0.5 mg/ml after 10 days by LC-MS analysis; format: physicochemical; conditions: 240 h
Outline: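 Peptides dissolved in water at 0.5 mg/mL and held at 50 °C. After 10 days, aliquots were analysed by direct-injection LC-MS. Remaining peptide was expressed as a percentage of the corresponding peak before heating.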

Vasopressin V1b receptor [3] = molecular target: T2, Vasopressin V1b receptor (Homo sapiens, UniProt P47901); assay: Agonist activity at human vasopressin V1b receptor expressed in CHO cells assessed as increase in intracellular calcium flux measured for 5 mins by Fluo-4-AM dye based FLIPR assay; format: functional, cell-based
T2 sequence (P47901 whole entry): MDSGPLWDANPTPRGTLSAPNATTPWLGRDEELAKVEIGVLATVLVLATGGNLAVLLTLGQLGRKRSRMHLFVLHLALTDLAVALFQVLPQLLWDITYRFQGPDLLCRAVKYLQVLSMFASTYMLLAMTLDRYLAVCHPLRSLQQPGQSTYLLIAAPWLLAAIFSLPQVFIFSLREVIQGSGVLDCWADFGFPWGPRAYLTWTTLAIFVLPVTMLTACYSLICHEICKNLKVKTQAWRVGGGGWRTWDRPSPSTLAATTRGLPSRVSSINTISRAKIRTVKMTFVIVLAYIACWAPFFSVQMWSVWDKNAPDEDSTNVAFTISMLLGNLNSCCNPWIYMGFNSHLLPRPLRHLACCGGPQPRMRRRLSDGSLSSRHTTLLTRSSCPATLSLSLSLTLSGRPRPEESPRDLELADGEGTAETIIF

Oxytocin receptor [4] = molecular target: T3, Oxytocin receptor (Homo sapiens, UniProt P30559); assay: Displacement of [3H]OT from human mammary gland oxytocin receptor expressed in HEK293 cell membrane after 1 hr by scintillation counting method; format: cell membranes
T3 sequence (P30559 whole entry): T1 sequence (whole entry)
Outline: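 Membranes from a stable HEK clone expressing human OTR cloned from mammary gland RNA. Filtration binding with 1 nM final [3H]OT in 50 mM Tris, 5 mM MgCl2, 0.1% BSA, pH 7.4, for 1 h at room temperature. GF/C filters, washed 5 times ice-cold. Ki by Cheng-Prusoff. Three experiments in duplicate.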

Vasopressin V1b receptor [5] = molecular target: T2, Vasopressin V1b receptor; assay: Displacement of [3H]AVP from human vasopressin V1b receptor expressed in HEK293 cell membrane after 1 hr by scintillation counting method; format: cell membranes
Oxytocin receptor [6] = molecular target: T3, Oxytocin receptor; assay: Antagonist activity at human mammary gland oxytocin receptor expressed in CHO cells assessed as inhibition of agonist-induced intracellular calcium flux preincubated for 20 mins followed by oxytocin addition measured for 5 mins by Fluo-4-AM dye based FLIPR assay; format: functional, cell-based
Outline: (§3)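 CHO cells stably expressing the relevant human receptor, plated 24 h, loaded 60 min with 2 µM Fluo-4-AM and read on FLIPR. […] IC50 came from a variable-slope single-site competition fit of normalized fluorescence. At least 3 runs in duplicate.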

Oxytocin receptor [7] = molecular target: T3, Oxytocin receptor; assay: as §1; format: functional, cell-based; outline: as §2
Vasopressin V1a receptor [8] = molecular target: T4, Vasopressin V1a receptor (Homo sapiens, UniProt P37288); assay: Antagonist activity at human liver vasopressin V1a receptor expressed in CHO cells assessed as inhibition of agonist-induced intracellular calcium flux preincubated for 20 mins followed by AVP addition measured for 5 mins by Fluo-4-AM dye based FLIPR assay; format: functional, cell-based; outline: as §3
Vasopressin V1a receptor [9] = molecular target: T4, Vasopressin V1a receptor; assay: Displacement of [3H]AVP from human liver vasopressin V1a receptor expressed in HEK293 cell membrane after 1 hr by scintillation counting method; format: cell membranes
Outline: (§4)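 Membranes from transiently transfected HEK293 cells. Receptors were cloned from human liver (V1a) or kidney (V2) RNA. SPA assay with yttrium silicate beads in 50 mM Tris, 120 mM NaCl, 5 mM KCl, 2 mM CaCl2, 10 mM MgCl2. 4 nM [3H]AVP added, compound in 2% DMSO, 1 h at room temperature. Ki by Cheng-Prusoff. Three experiments in duplicate.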

Vasopressin V1b receptor [10] = molecular target: T2, Vasopressin V1b receptor; assay: Antagonist activity at human vasopressin V1b receptor expressed in CHO cells assessed as inhibition of agonist-induced intracellular calcium flux preincubated for 20 mins followed by AVP addition measured for 5 mins by Fluo-4-AM dye based FLIPR assay; format: functional, cell-based; outline: as §3
Vasopressin V1a receptor [11] = molecular target: T4, Vasopressin V1a receptor; assay: Agonist activity at human liver vasopressin V1a receptor expressed in CHO cells assessed as increase in intracellular calcium flux measured for 5 mins by Fluo-4-AM dye based FLIPR assay; format: functional, cell-based; outline: as §2
Vasopressin V2 receptor [12] = molecular target: T5, Vasopressin V2 receptor (Homo sapiens, UniProt P30518); assay: Displacement of [3H]AVP from human kidney vasopressin V2 receptor expressed in HEK293 cell membrane after 1 hr by scintillation counting method; format: cell membranes; outline: as §4
Homo sapiens [13] = species on record: Homo sapiens; assay: Selectivity index, ratio of IC50 for human liver vasopressin V1a receptor to IC50 for human mammary gland oxytocin receptor
Vasopressin V2 receptor [14] = molecular target: T5, Vasopressin V2 receptor; assay: Agonist activity at human kidney vasopressin V2 receptor expressed in CHO cells assessed as increase in intracellular calcium flux measured for 5 mins by Fluo-4-AM dye based FLIPR assay; format: functional, cell-based; outline: as §2
Homo sapiens [15] = species on record: Homo sapiens; assay: Selectivity index, ratio of IC50 for human mammary gland oxytocin receptor to IC50 for human liver vasopressin V1a receptor
Vasopressin V2 receptor [16] = molecular target: T5, Vasopressin V2 receptor; assay: Antagonist activity at human kidney vasopressin V2 receptor expressed in CHO cells assessed as inhibition of agonist-induced intracellular calcium flux preincubated for 20 mins followed by AVP addition measured for 5 mins by Fluo-4-AM dye based FLIPR assay; format: functional, cell-based
Outline: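 CHO cells stably expressing the relevant human receptor, plated 24 h, loaded 60 min with 2 µM Fluo-4-AM and read on FLIPR. IC50 came from a variable-slope single-site competition fit of normalized fluorescence. At least 3 runs in duplicate.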

Homo sapiens [17] = species on record: Homo sapiens; assay: Selectivity index, ratio of Ki for human liver vasopressin V1a receptor to Ki for human mammary gland oxytocin receptor
Outline: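 Ratio of binding Ki from the radioligand displacement assays, calculated as the strongest AVP receptor subtype binding value divided by the OTR value.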

Homo sapiens [18] = species on record: Homo sapiens; assay: Selectivity index, ratio of Ki for human mammary gland oxytocin receptor to Ki for human liver vasopressin V1a receptor
Outline: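 Ratio of binding Ki from the radioligand displacement assays, calculated as the OTR binding value divided by the V1a value.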

[19] = Half life in Sherman rat plasma; format: ADME, cell-free

T5 sequence (P30518 whole entry): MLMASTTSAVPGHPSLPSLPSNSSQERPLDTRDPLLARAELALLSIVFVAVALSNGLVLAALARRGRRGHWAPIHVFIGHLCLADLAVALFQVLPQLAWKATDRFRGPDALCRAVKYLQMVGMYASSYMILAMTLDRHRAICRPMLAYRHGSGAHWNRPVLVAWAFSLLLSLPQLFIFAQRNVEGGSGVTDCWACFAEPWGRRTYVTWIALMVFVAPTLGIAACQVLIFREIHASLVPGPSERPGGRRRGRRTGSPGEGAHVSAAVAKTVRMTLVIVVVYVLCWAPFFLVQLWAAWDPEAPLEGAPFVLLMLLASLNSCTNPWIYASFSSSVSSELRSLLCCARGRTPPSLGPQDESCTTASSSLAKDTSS
T4 sequence (P37288 whole entry): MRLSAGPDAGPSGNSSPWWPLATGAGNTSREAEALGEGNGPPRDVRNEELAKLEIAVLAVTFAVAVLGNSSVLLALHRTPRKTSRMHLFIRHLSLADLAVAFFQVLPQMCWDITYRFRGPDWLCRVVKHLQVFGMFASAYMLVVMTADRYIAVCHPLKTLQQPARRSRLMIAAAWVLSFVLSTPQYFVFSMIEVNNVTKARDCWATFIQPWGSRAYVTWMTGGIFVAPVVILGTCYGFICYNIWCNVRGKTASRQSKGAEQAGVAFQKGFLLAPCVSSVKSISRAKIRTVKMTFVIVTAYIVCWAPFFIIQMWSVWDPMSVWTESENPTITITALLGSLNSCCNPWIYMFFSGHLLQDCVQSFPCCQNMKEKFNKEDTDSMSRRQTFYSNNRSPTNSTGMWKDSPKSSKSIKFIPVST

SMILES	%max [1]	Stability [2]	EC50 (Vasopressin V1b receptor [3])	Ki (Oxytocin receptor [4])	Ki (Vasopressin V1b receptor [5])	IC50 (Oxytocin receptor [6]; cho)	EC50 (Oxytocin receptor [7])	IC50 (Vasopressin V1a receptor [8])	Ki (Vasopressin V1a receptor [9])	IC50 (Vasopressin V1b receptor [10])	EC50 (Vasopressin V1a receptor [11])	Ki (Vasopressin V2 receptor [12])	Ratio IC50 (Homo sapiens [13])	IC50 (Oxytocin receptor [6]; read-out: IC50)	EC50 (Vasopressin V2 receptor [14])	Ratio IC50 (Homo sapiens [15])	IC50 (Vasopressin V2 receptor [16])	Ratio Ki (Homo sapiens [17])	Ratio Ki (Homo sapiens [18])	half-life [19]
CC[C@H](C)[C@@H]1NC(=O)[C@H](Cc2ccc(OC)cc2)NC(=O)CCCSC[C@@H](C(=O)N2CCC[C@H]2C(=O)N[C@@H](CC(C)C)C(=O)NCC(N)=O)NC(=O)[C@H](CC(N)=O)NC(=O)[C@H](CCC(N)=O)NC1=O (Y(Me)IQNCPLG-NH2; linker N-5 via X1)	45%																			
CC[C@H](C)[C@@H]1NC(=O)[C@H](Cc2ccc(O)cc2)NC(=O)CCSCc2cccc(c2)CSC[C@@H](C(=O)N2CCC[C@H]2C(=O)N[C@@H](CC(C)C)C(=O)NCC(N)=O)NC(=O)[C@H](CC(N)=O)NC(=O)[C@H](CCC(N)=O)NC1=O	75%	Stable	2.97 µM	0.05 µM	> 6 µM	Not Active	0.034 µM	4.4 µM	1.68 µM	Not Active	> 20 µM									
CC[C@H](C)[C@@H]1NC(=O)[C@H](Cc2ccc(O)cc2)NC(=O)CCSCc2ccccc2CSC[C@@H](C(=O)N2CCC[C@H]2C(=O)N[C@@H](CCCNC(=N)N)C(=O)NCC(N)=O)NC(=O)[C@H](CC(N)=O)NC(=O)[C@H](CCC(N)=O)NC1=O ([Mpa]YIQNCPRG-NH2; linker 1-6 via oXylylene)			9.26 µM	0.166 µM	> 6 µM		> 10 µM	0.014 µM	0.03 µM	Not Active	> 20 µM	> 6 µM	0.008	1.72 µM	18.9 µM	123	Not Active	0.2	5.5	
CC[C@H](C)[C@@H]1NC(=O)[C@H](Cc2ccc(O)cc2)NC(=O)[C@@H](N)CSSC[C@@H](C(=O)N2CCC[C@H]2C(=O)N[C@@H](CC(C)C)C(=O)NCC(N)=O)NC(=O)[C@H](CC(N)=O)NC(=O)[C@H](CCC(N)=O)NC1=O [OXYTOCIN]																				3 min
CC[C@H](C)[C@@H]1NC(=O)[C@H](Cc2ccc(O)cc2)NC(=O)CCSCc2ccccc2CSC[C@@H](C(=O)N2CCC[C@H]2C(=O)N[C@@H](CC(C)C)C(=O)NCC(N)=O)NC(=O)[C@H](CC(N)=O)NC(=O)[C@H](CCC(N)=O)NC1=O			8.3 µM	0.22 µM	> 6 µM	Not Active		0.035 µM	0.069 µM	Not Active	> 20 µM									
